Experimental data published in ChEMBL document CHEMBL1131328 (J Med Chem, 1998).

What was measured:
[1] = molecular target: T1, Estrogen receptor (Rattus norvegicus) (UniProt P06211+Q62986)
[2] = species: Rattus norvegicus; test: Dose required to reduce serum cholesterol by 50% relative to ovariectomized (OVX) controls; assay type: functional
In short: (§1)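 Ovariectomized rats were dosed daily for 4 days, and serum cholesterol was measured. Values are mean percent decrease relative to OVX controls ± SEM, n ≥ 5 per group, with significance at p ≤ 0.05. ED50 is the dose reducing serum cholesterol by 50% relative to OVX controls.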

[3] = tested on: Rattus norvegicus; test: Percent decrease in serum cholesterol relative to OVX controls, at 0.01 mg/Kg compound dose; assay type: functional
In short: as §1

[4] = tested on: MCF7; test: Inhibition of estrogen-stimulated MCF-7 cell proliferation; assay type: functional, cell-based; conditions: Homo sapiens
In short: (§2)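 MCF-7 breast tumor cells were stimulated to proliferate with 10⁻¹¹ M 17β-estradiol, with test compound added to measure inhibition of that proliferation. IC50 was derived from the inhibition.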

[5] = tested on: Rattus norvegicus; test: Percent decrease in serum cholesterol relative to OVX controls, at 1.0 mg/Kg compound dose; assay type: functional
In short: as §1

[6] = tested on: Rattus norvegicus; test: Minimally effective dose(MED) (mg/kg body weight) at which a significant increase in EPO activity was observed in rats; assay type: functional; conditions: read-out: MED
In short: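 Uterine eosinophil peroxidase (EPO) activity was measured in the 4-day ovariectomized rat assay. […] Activity at the MED is given as Vmax ± standard error.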

[7] = molecular target: T1, Estrogen receptor (Rattus norvegicus); test: Minimally effective dose(MED) (mg/kg body weight) at which a statistically significant (p<= 0.05) increase in uterine weight/body weight was observed.; assay type: functional, organism-based
In short: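 A 4-day ovariectomized rat assay with daily dosing. Uterine weight/body weight was compared with OVX controls. The MED is the lowest dose (mg/kg) giving a significant increase (p ≤ 0.05). Activity at the MED is given as percent increase over OVX controls ± standard error.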

[8] = tested on: MCF7; test: Inhibition of estrogen-stimulated MCF-7 cell proliferation; not active; assay type: functional, cell-based, Homo sapiens
In short: as §2

| MED [1] [mg/kg] | IC50 [4] [nM] | IC50 [8] | SMILES | ED50 [2] [mg/kg] | Decrease [3] [%] | Decrease [5] [%] | minimal effective dose [6] [mg/kg] | MED [7] [mg/kg] |
| --- | --- | --- | --- | --- | --- | --- | --- | --- |
| – | 0.4 | – | Oc1ccc2c(c1)OC(c1ccc(OCCN3CCCCC3)cc1)c1c-2ccc2cc(O)ccc12 (configuration not stated) | 0.02 | 57.2 | 65.7 | > 10 | > 10 |
| 0.1 | 8 | – | CCN(CC)CCOc1ccc(C2Oc3cc(O)ccc3-c3sc4cc(O)ccc4c32)cc1 (configuration not stated) | > 10 | 20.6 | 38.7 | 0.1 | – |
| 0.1 | 80 | – | c1ccc2c(c1)OC(c1ccc(OCCN3CCCCC3)cc1)c1c-2sc2ccccc12 (configuration not stated) | 0.7 | 39.8 | – | > 10 | – |
| > 10 | 0.2 | – | Oc1ccc2c(c1)OC(c1ccc(OCCN3CCCCC3)cc1)c1c-2sc2cc(O)ccc12 (configuration not stated) | 0.15 | 62.2 | 47.6 | > 10 | – |
| – | 100 | – | COc1ccc2c(c1)OC(c1ccc(OCCN3CCCCC3)cc1)c1c-2sc2cc(OC)ccc12 (configuration not stated) | – | – | – | – | – |
| – | – | Not Active | C#C[C@]1(O)CC[C@H]2[C@@H]3CCc4cc(O)ccc4[C@H]3CC[C@@]21C [ETHINYL ESTRADIOL] | 0.005 | 57.1 | – | 0.1 | – |

The remaining lines, values behind:

| SMILES | MED [1] [mg/kg] | IC50 [4] [nM] | IC50 [8] | ED50 [2] [mg/kg] | Decrease [3] [%] | Decrease [5] [%] | minimal effective dose [6] [mg/kg] | MED [7] [mg/kg] |
| --- | --- | --- | --- | --- | --- | --- | --- | --- |
| Oc1ccc2c3c(sc2c1)-c1ccccc1OC3c1ccc(OCCN2CCCCC2)cc1 (configuration not stated) | > 10 | 6 | – | 1 | 25.4 | 51.5 | > 10 | – |
| CN(C)CCOc1ccc(C2Oc3cc(O)ccc3-c3sc4cc(O)ccc4c32)cc1 (configuration not stated) | 0.1 | 2 | – | 0.5 | 40.1 | 54.7 | 0.1 | – |
| Oc1ccc2c(c1)OC(c1ccc(OCCN3CCCC3)cc1)c1c-2sc2cc(O)ccc12 (configuration not stated) | 0.1 | 0.6 | – | 0.2 | 38.5 | 68 | > 1 | – |
| CC/C(=C(\c1ccccc1)c1ccc(OCCN(C)C)cc1)c1ccccc1 [TAMOXIFEN] | – | – | – | 0.2 | 39.2 | 71.1 | 0.1 | – |
| Oc1ccc2c(c1)OC(c1ccc(OCCN3CCOCC3)cc1)c1c-2sc2cc(O)ccc12 (configuration not stated) | 1 | 6 | – | > 10 | -48.7 | 14.3 | 1 | – |
| Oc1ccc2c(c1)OC(c1ccc(OCCN3CCCCC3)cc1)c1c-2oc2cc(O)ccc12 (configuration not stated) | > 10 | 0.7 | – | > 10 | 17.4 | – | > 10 | – |
| Oc1ccc2c(c1)OC(c1ccc(OCCN3CCCCC3)cc1)c1c-2sc2ccccc12 (configuration not stated) | > 10 | 20 | – | 0.5 | 46.5 | 53.7 | > 10 | – |
| O=C(c1ccc(OCCN2CCCCC2)cc1)c1c(-c2ccc(O)cc2)sc2cc(O)ccc12 [RALOXIFENE] | – | […] | – | […] | 44.9 | – | > 10 | – |
| O=C1CCCN1CCOc1ccc(C2Oc3cc(O)ccc3-c3sc4cc(O)ccc4c32)cc1 (configuration not stated) | 3 | 9 | – | – | -15.2 | 4.4 | > 3 | – |
